Laboratory results published in ChEMBL document CHEMBL1121936, “Apyrogenic, adjuvant-active N-acetylmuramyl-dipeptides” (1982).
Where “and” joins values, the source holds several entries; their conditions need not be identical. Identical values can stand only once.

Experiments:
Format in all cases: functional
[1] = test system: Klebsiella pneumoniae; test: Protective activity against Klebsiella pneumoniae was measured as difference between the percentage of survivors in treated group and its respective control group; design: concentration or dose not given beside the values
Outline: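 Mice, 24 per group. Compound given iv at 100 μg on day 0; on day +1, intramuscular challenge with 10^4 K. pneumoniae. Mortality followed from day 1 to day 15. Protection is the percentage of survivors in the treated group minus that in its control group at day +15.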

[2] = test system: Klebsiella pneumoniae; test: Protective activity against Klebsiella pneumoniae was measured as number of survivors to the number of total animals used; 10/24
[3] = test system: Mus musculus; test: Adjuvant activity was measured after sc administration in phosphate buffer saline (PBS) to mice with BSA and expressed as primary response
Outline: (§1)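 Female Swiss mice, 5–6 weeks old. BSA antigen given sc in PBS: 0.5 mg to prime, then 0.1 mg one month later as boost. Glycopeptide (0.1 mg) given with the priming injection. Sera pooled on day 21 for the primary titer; on day 37 sera titrated individually for the secondary titer. Titer is log of highest serum dilution agglutinating BSA-coated sheep RBC (passive hemagglutination). Student's t test vs controls.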

[4] = test system: Mus musculus; test: Adjuvant activity was measured after sc administration in phosphate buffer saline (PBS) to mice with BSA and expressed as secondary response; outline: as §1
[5] = test system: Oryctolagus cuniculus; test: Febrile responses of compound was measured in rabbit after iv injection at the dose of 10 mg/kg
Outline: (§2)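 Rabbits (strain HYL A, 3–3.5 kg), three per specimen, per French/European pharmacopoeia. Compound dissolved in pyrogen-free isotonic saline and given iv, first at 1 mg/kg. Rectal temperature recorded continuously and automatically. A specimen was judged nonpyrogenic if no rabbit rose above 0.5 °C; such specimens then went on to 3, 5 and 10 mg/kg. ΔT reported per rabbit, with the mean.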

[6] = test system: Oryctolagus cuniculus; test: Febrile responses of compound was measured in rabbit after iv injection at the dose of 1 mg/kg; outline: as §2
[7] = test system: Oryctolagus cuniculus; test: Febrile responses of compound was measured in rabbit after iv injection at the dose of 3 mg/kg; outline: as §2
[8] = test system: Klebsiella pneumoniae; test: Protective activity against Klebsiella pneumoniae was measured as number of survivors to the number of total animals used; 0/24
[9] = test system: Klebsiella pneumoniae; test: Protective activity against Klebsiella pneumoniae was measured as number of survivors to the number of total animals used; 7/24
[10] = test system: Klebsiella pneumoniae; test: Protective activity against Klebsiella pneumoniae was measured as number of survivors to the number of total animals used; 16/24
[11] = test system: Klebsiella pneumoniae; test: Protective activity against Klebsiella pneumoniae was measured as number of survivors to the number of total animals used;15/24
[12] = test system: Klebsiella pneumoniae; test: Protective activity against Klebsiella pneumoniae was measured as number of survivors to the number of total animals used; 8/24
[13] = test system: Klebsiella pneumoniae; test: Protective activity against Klebsiella pneumoniae was measured as number of survivors to the number of total animals used; 3/24
[14] = test system: Oryctolagus cuniculus; test: Febrile responses of compound was measured in rabbit after iv injection at the dose of 5 mg/kg; outline: as §2
[15] = test system: Klebsiella pneumoniae; test: Protective activity against Klebsiella pneumoniae was measured as number of survivors to the number of total animals used; 4/24

SMILES	Protection [1]	Primary response [3]	Secondary response [4]	Delta T [5]	Delta T [6]	Delta T [7]	further results
CCCCCOC(=O)[C@H](CCC(N)=O)NC(=O)[C@H](C)NC(=O)[C@@H](C)OC1C(O)C(CO)OC(O)C1NC(C)=O (stereo partly specified)	37%	1.64	7.8	0.13 °C	0.1 °C	0.03 °C	Survivors [2]: 10 N/total
CCOC(=O)[C@H](CCC(N)=O)NC(=O)[C@H](C)NC(=O)[C@@H](C)OC1C(O)C(CO)OC(O)C1NC(C)=O (stereo partly specified)	0%	4.64	9.53		0.23 °C	0.03 °C	Survivors [8]: 0 N/total; Delta T ([5]; 10 mg/kg): 0.47 °C and 0.32 °C
CC(=O)NC1C(O)OC(CO)C(O)C1O[C@H](C)C(=O)N[C@@H](C)C(=O)N[C@@H](CCC(N)=O)C(=O)O (stereo partly specified)		2.97	7.35		0.03 °C	0.9 °C	
CCCOC(=O)[C@H](CCC(N)=O)NC(=O)[C@H](C)NC(=O)[C@@H](C)OC1C(O)C(CO)OC(O)C1NC(C)=O (stereo partly specified)	25%	4.64	9.52	0.07 degrees C	0.2 °C	0.43 °C	Survivors [9]: 7 N/total
CCCCOC(=O)[C@H](CCC(N)=O)NC(=O)[C@H](C)NC(=O)[C@@H](C)OC1C(O)C(CO)OC(O)C1NC(C)=O (stereo partly specified)	63%	4.21	8.43	0.3 °C	0.03 °C	0.26 °C	Survivors [10]: 16 N/total
CC(=O)N[C@H]1C(O)O[C@H](CO)[C@@H](O)[C@@H]1O[C@H](C)C(=O)N[C@@H](C)C(=O)N[C@H](CCC(=O)O)C(N)=O (stereo partly specified) [MURAMYL DIPEPTIDE]	58%	3.64	8.34		0.76 °C		Survivors [11]: 15 N/total
CCCCCCOC(=O)[C@H](CCC(N)=O)NC(=O)[C@H](C)NC(=O)[C@@H](C)OC1C(O)C(CO)OC(O)C1NC(C)=O (stereo partly specified)	29%	2.75	7.71	0.13 °C	0.13 °C	0.2 °C	Survivors [12]: 8 N/total
COC(=O)[C@H](CCC(N)=O)NC(=O)[C@H](C)NC(=O)[C@@H](C)OC1C(O)C(CO)OC(O)C1NC(C)=O (stereo partly specified)	8%	3.85	8.72	0.1 °C	0.1 °C	0.23 °C	Survivors [13]: 3 N/total
CC(=O)NC1C(O)OC(CO)C(O)C1O[C@H](C)C(=O)N[C@@H](C)C(=O)N[C@@H](CCC(N)=O)C(N)=O (stereo partly specified)					0.1 °C	0.2 °C	Delta T [14]: 0.67 °C
CC(=O)NC1C(O)OC(CO)C(O)C1O[C@H](C)C(=O)N[C@@H](C)C(=O)N[C@@H](CCC(=O)O)C(=O)O (stereo partly specified)						0.8 °C	Delta T ([6]; 1 mg/kg): 0.37 °C and 0.5 °C
CCCCCCCCCCOC(=O)[C@H](CCC(N)=O)NC(=O)[C@H](C)NC(=O)[C@@H](C)OC1C(O)C(CO)OC(O)C1NC(C)=O (stereo partly specified)	12%	3.64	9.1	0.23 °C	0.2 °C	0.17 °C	Survivors [15]: 4 N/total
COC(=O)CC[C@H](NC(=O)[C@H](C)NC(=O)[C@@H](C)OC1C(O)C(CO)OC(O)C1NC(C)=O)C(=O)OC (stereo partly specified)							Delta T ([6]; 1 mg/kg): 0.33 °C and 0.13 °C; Delta T ([7]; 3 mg/kg): 0.4 °C and 0.17 °C; Delta T ([14]; 5 mg/kg): 1.1 °C and 0.9 °C
